Measured values published in ChEMBL document CHEMBL1147555, “2,3-diarylpyran-4-ones: a new series of selective cyclooxygenase-2 inhibitors” (Bioorg Med Chem Lett, 2004).
pIC50: −log10 of the molar value.

Columns and labels:
[1] = biological target: T1, Prostaglandin G/H synthase 1 (Mus musculus) (UniProt P22437); experiment: In vitro percentage inhibitory activity against prostaglandin G/H synthase 1 from freshly harvested mouse peritoneal macrophages at 10 ug/mL
T1 sequence (whole entry): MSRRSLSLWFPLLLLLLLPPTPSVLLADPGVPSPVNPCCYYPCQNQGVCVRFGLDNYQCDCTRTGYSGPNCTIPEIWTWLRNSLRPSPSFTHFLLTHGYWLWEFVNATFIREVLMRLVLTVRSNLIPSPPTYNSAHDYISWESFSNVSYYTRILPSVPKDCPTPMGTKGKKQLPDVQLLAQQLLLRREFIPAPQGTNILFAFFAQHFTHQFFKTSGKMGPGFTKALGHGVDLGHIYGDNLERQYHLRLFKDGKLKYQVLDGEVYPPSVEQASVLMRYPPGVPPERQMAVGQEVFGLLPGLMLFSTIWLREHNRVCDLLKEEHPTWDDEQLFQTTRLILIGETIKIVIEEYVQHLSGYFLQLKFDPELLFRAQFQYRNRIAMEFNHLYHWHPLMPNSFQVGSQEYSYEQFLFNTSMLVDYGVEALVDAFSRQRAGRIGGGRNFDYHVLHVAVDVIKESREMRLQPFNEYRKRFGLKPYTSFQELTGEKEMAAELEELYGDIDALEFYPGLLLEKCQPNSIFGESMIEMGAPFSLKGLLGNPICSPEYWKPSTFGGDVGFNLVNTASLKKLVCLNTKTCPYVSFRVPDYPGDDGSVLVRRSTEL

[2] = biological target: T2, Prostaglandin G/H synthase 2 (Mus musculus, UniProt Q05769); experiment: Inhibitory activity against Prostaglandin G/H synthase 2 from freshly harvested mouse peritoneal macrophages
T2 sequence (Q05769 whole entry): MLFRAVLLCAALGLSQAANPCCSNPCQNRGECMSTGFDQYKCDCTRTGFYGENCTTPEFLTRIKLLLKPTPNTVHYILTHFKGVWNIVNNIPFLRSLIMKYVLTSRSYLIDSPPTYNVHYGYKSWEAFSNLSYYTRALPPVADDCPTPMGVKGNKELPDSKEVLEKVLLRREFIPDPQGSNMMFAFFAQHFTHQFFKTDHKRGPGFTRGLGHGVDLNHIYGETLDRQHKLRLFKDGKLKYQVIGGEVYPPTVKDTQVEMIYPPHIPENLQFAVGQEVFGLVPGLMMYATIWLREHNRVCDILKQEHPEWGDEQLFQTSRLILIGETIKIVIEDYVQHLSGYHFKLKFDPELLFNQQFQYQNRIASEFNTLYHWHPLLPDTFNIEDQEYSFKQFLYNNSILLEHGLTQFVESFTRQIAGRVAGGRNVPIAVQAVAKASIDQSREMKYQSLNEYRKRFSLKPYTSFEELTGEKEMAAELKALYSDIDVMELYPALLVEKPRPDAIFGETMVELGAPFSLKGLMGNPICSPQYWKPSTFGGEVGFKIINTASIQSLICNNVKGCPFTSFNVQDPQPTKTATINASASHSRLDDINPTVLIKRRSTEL

Rattus norvegicus [3] = experiment: Inhibitory effect of compound on carrageenan-induced rat paw edema administered p.o. at 10 mg/kg; type: functional; conditions: route oral
Method in brief: (§1)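 Compound given orally; paw swelling measured and expressed as percent inhibition, five animals per group.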

Rattus norvegicus [4] = experiment: Inhibitory effect of compound on carrageenan-induced rat paw edema administered p.o. at 3 mg/kg; type: functional; conditions: route oral; method in brief: as §1
[5] = biological target: T2, Prostaglandin G/H synthase 2; experiment: In vitro inhibitory activity against Prostaglandin G/H synthase 2 from freshly harvested mouse peritoneal macrophages; Not active
[6] = Plasma half-life in rat; type: ADME, organism-based
[7] = Maximum plasma concentration in rat; type: ADME, organism-based
[8] = Time of maximum plasma concentration in rat; type: ADME, organism-based
[9] = biological target: T3, Prostaglandin G/H synthase 2 (Mus musculus) (UniProt Q05769); experiment: In vitro percentage inhibition of Prostaglandin G/H synthase 2 from freshly harvested mouse peritoneal macrophages at 10 ug/ml
T3 sequence (whole entry): T2 sequence (Q05769 whole entry)

SMILES	inhibition [1]	pIC50 [2]	inhibition in vivo at 10 mg/kg (Rattus norvegicus [3])	further results
CS(=O)(=O)c1ccc(-c2occc(=O)c2-c2ccc(F)cc2)cc1	< 5%	5.65	–	–
CS(=O)(=O)c1ccc(-c2occ(Cl)c(=O)c2-c2ccc(-c3ccccc3)cc2)cc1	68%	7.04	21%	–
CS(=O)(=O)c1ccc(-c2occ(Cl)c(=O)c2-c2cc(F)cc(F)c2)cc1	< 5%	5.63	–	–
Cc1ccc(-c2cc(C(F)(F)F)nn2-c2ccc(S(N)(=O)=O)cc2)cc1 [CELECOXIB]	–	–	42%	inhibition in vivo at 3 mg/kg (Rattus norvegicus [4]): 29%
CS(=O)(=O)c1ccc(-c2occ(Cl)c(=O)c2-c2cccc(-c3ccccc3)c2)cc1	< 5%	–	–	IC50 [5]: Not Active
COc1ccc2c(c1)c(CC(=O)O)c(C)n2C(=O)c1ccc(Cl)cc1 [INDOMETHACIN]	–	–	42%	–
CS(=O)(=O)c1ccc(-c2occ(Cl)c(=O)c2-c2cccnc2)cc1	< 5%	5.15	–	–
CS(=O)(=O)c1ccc(-c2oc3ccccc3c(=O)c2-c2cccnc2)cc1	–	–	25%	–
CS(=O)(=O)c1ccc(-c2occ(Cl)c(=O)c2-c2ccc(OCc3ccccc3)cc2)cc1	< 5%	–	–	IC50 [5]: Not Active
CS(=O)(=O)c1ccc(-c2occ(Cl)c(=O)c2-c2ccc(-c3ccccc3)c(F)c2)cc1	70%	7.06	–	–
CS(=O)(=O)c1ccc(-c2occ(Cl)c(=O)c2-c2cccs2)cc1	< 5%	–	–	inhibition [9]: 9%
CS(=O)(=O)c1ccc(-c2occ(Cl)c(=O)c2-c2ccc(F)cc2F)cc1	6%	5.86	–	inhibition in vivo at 3 mg/kg (Rattus norvegicus [4]): 20%
CS(=O)(=O)c1ccc(-c2occ(Cl)c(=O)c2-c2ccccc2F)cc1	19%	5.20	–	–

Second part, led by results:

inhibition [1]	pIC50 [2]	SMILES	inhibition in vivo at 10 mg/kg (Rattus norvegicus [3])	further results
< 5%	–	CS(=O)(=O)c1ccc(-c2occ(Cl)c(=O)c2-c2ccc(Cl)cc2)cc1	–	–
< 5%	–	CS(=O)(=O)c1ccc(-c2occ(Cl)c(=O)c2-c2ccc(F)cc2)cc1	33%	inhibition in vivo at 3 mg/kg (Rattus norvegicus [4]): 20%
< 5%	6.13	CS(=O)(=O)c1ccc(-c2occ(Cl)c(=O)c2-c2ccsc2)cc1	13%	–
< 5%	5.85	CS(=O)(=O)c1ccc(-c2occ(Cl)c(=O)c2-c2cccc(Cl)c2)cc1	–	–
< 5%	5.97	CS(=O)(=O)c1ccc(-c2occ(Cl)c(=O)c2-c2ccccc2)cc1	–	–
17%	–	CS(=O)(=O)c1ccc(-c2occ(Cl)c(=O)c2-c2ccc(O)cc2)cc1	–	IC50 [5]: Not Active
14%	6.14	CCc1ccc(-c2c(-c3ccc(S(C)(=O)=O)cc3)occ(Cl)c2=O)cc1	4%	–
20%	5.91	CS(=O)(=O)c1ccc(-c2occ(Cl)c(=O)c2-c2ccc(F)c(F)c2)cc1	37%	half-life [6]: 3.7 h; Cmax [7]: 5.1 µg/mL; Tmax [8]: 4 h; inhibition in vivo at 3 mg/kg (Rattus norvegicus [4]): 10%
< 5%	6.08	CS(=O)(=O)c1ccc(-c2occ(Cl)c(=S)c2-c2ccc(F)cc2)cc1	–	–
< 5%	5.85	CS(=O)(=O)c1ccc(-c2occ(Cl)c(=O)c2-c2cccc(F)c2)cc1	–	–
< 5%	5.16	COc1ccc(-c2c(-c3ccc(S(C)(=O)=O)cc3)occ(Cl)c2=O)cc1	–	–
< 5%	5.75	Cc1ccc(-c2c(-c3ccc(S(C)(=O)=O)cc3)occ(Cl)c2=O)cc1	–	–
